Redox H2O2 prof = compounds producing H2O2 with reducing agent – biochemical, NIH compound library profiling, artefact control for MLSCN library redox annotation, primary screen; DTT-dependent redox cycling H2O2, phenol red/HRP absorbance; 100% = 100 µM peroxide control, 0% = buffer; activation, % at 10 µM; 0.03% of 200,000 active;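 active means activation of at least 50% relative to the plate's high and low controls in the primary single-dose screen; inactive means activation below 50%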;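 further: compound incubated with DTT at 0.8 mM final as the reducing agent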
Lmaj promast = Leishmania major promastigote growth inhibition | 9% of 200,000 active | Leishmania major promastigotes, resazurin fluorescence viability | inhibition, % at 10 µM | AID 1063;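 further: promastigotes grown with compound for 44 hours at 28 °C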
PfGluPho inh = PfG6PD (Plasmodium falciparum) enzyme inhibition; inhibition, % at 20 µM; 0.78% of 350,000 active; AID 504690; PfGluPho enzyme, NADPH resazurin-diaphorase fluorescence;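 active means inhibition reaching at least a set limit at 20 µM in the primary screen, cut at about 59% in these data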
Diaph act CS = counter-screen for diaphorase-based assays: diaphorase activators and chemical reducers; AID 1229; activation factor at 20 µM; 0.005% of 190,000 active; Diaphorase/resazurin coupled assay, resorufin fluorescence, 16 min; stronger effect = higher value; 1 = vehicle wells, 0 = NADH-free wells;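 active means diaphorase activity raised at least twofold by the compound at 20 µM; inactive means activation factor below 2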
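Assay system: bacterial diaphorase enzyme (C. kluyveri) / Input: enzyme 0.07 U/mL final / Medium: 50 mM HEPES pH 7.4 with 4.542 mM MgCl2, 0.005% Tween 20 / Doses: single compound dose of 20 µM, 1% DMSO final / Incubation: 16 min enzyme reaction, ambient temperature / Signal: fluorescence, excitation 544 nm and emission 590 nm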
Diaph inh CS = inhibits diaphorase or chemically oxidizes, flagging diaphorase assay artifacts; inhibition, % at 20 µM; AID 1217; diaphorase resazurin-to-resorufin fluorescence, NADH, 16 min; bacterial (C. kluyveri) enzyme, not human; 0.69% of 190,000 active;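 active means primary screen inhibition at 20 µM above a set limit, cut at about 50% in these data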
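Benchmarks: positive control wells lacking NADH, neutral wells with DMSO only. System: bacterial diaphorase enzyme (C. kluyveri). Input: 0.14 U/mL diaphorase, enzyme working solution. Detection: resorufin fluorescence, excitation 544 nm, emission 590 nm. Times: 16-min room-temperature incubation before reading.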
G6PDH CS = L. mesenteroides G6PDH inhibition counter-screen; 0.12% of 200,000 active; AID 1020; inhibition, % at 5 µM; Purified L. mesenteroides G6PDH, diaphorase/resazurin coupled fluorescence, 45 min
Of the large screens only hits and unclear results are named; the others gave an inactive call. Only a selection was taken, and hits are over-represented in it overall. Unless noted, no stated cut-off is given here; in the data, active means inhibition above about 50%; inactive means the rest.

COCCN1CN(S(=O)(=O)c2ccccc2)c2nc3ccccc3nc21	none
CCn1c2ccccc2c2cc(/C=N/NC(=O)c3cc(O)cc(O)c3)ccc21	none
CC(C)(C)N=Cc1c(O)ccc2oc3c(c12)CCCC3	none (no result: Redox H2O2 prof, Lmaj promast, Diaph act CS, Diaph inh CS, G6PDH CS)
CCc1[nH]nc2c1C(C1C=CCCC1)C(C#N)=C(N)O2 (centres undefined)	Lmaj promast 97
CC(Oc1ccc(Cl)cc1Cl)C(=O)NNC(=O)C(=O)N1CCCCC1 (centres undefined)	Lmaj promast 60.4
Cc1ccc(OCC(=O)Nc2ccc(F)cc2)c([N+](=O)[O-])n1	none
COc1ccc2[nH]c3c(N4CCC(O)(c5cccc(C(F)(F)F)c5)CC4)ncnc3c2c1	Lmaj promast 100.4
COc1ccc(CN2CCC[C@]3(N[C@H](c4ccc(C)cc4)[C@@H]4C(=O)N(C)C(=O)[C@@H]43)C2=O)cc1	none (no result: Redox H2O2 prof, Lmaj promast, Diaph act CS, Diaph inh CS, G6PDH CS)
CCN(CC(=O)NCc1ccc(Cl)cc1)C(=O)COc1cccc(Cl)c1	none (no result: Redox H2O2 prof, Lmaj promast, Diaph act CS, Diaph inh CS, G6PDH CS)
COc1ccc(-n2nc([N+](=O)[O-])c(=NC3CCN(Cc4ccccc4)CC3)n2O)cc1	none
CC(OC(=O)c1cc(-c2cccnc2)nc2ccccc12)C(=O)Nc1ccc2ccccc2c1 (centres undefined)	Lmaj promast 74.9
CN(/N=C/c1cccc(Br)c1)C1=NS(=O)(=O)c2ccccc21	none (no result: Redox H2O2 prof, Lmaj promast, Diaph act CS, Diaph inh CS, G6PDH CS)
CCOC(=O)COc1ccc(/C=C2\NC(=S)N(CC)C2=O)cc1	Lmaj promast 97.4
COCCNC(=O)CSc1nc(N)c(NC(=O)c2ccccc2F)c(=O)[nH]1	none
CC(C(=O)NCC1CCCCC1)N1CCN(S(=O)(=O)/C=C/c2ccccc2)CC1 (centres undefined)	Lmaj promast 99
CC(=O)C1=C(c2ccccc2)NC(=O)NC1c1ccccc1OCC#N (centres undefined)	none
Cc1ccccc1Nc1nc(N)c2ccccc2n1	Lmaj promast 96
O=C(c1ccccc1)C(CCC(CN1CCOCC1)C(=O)c1ccccc1)CN1CCOCC1 (centres undefined)	Lmaj promast 100
CC1=CC(C)(C)N(S(=O)(=O)c2ccc(F)cc2)c2ccccc21	none
O=S(=O)(O)c1cccc2cccc(Nc3ccccc3)c12	none (no result: Redox H2O2 prof, Lmaj promast, Diaph act CS, Diaph inh CS, G6PDH CS)
COc1cccc(NC(=O)Nc2cc(C(=O)O)ccc2N2CC3CC(C2)c2cccc(=O)n2C3)c1 (centres undefined)	none (no result: Redox H2O2 prof, Lmaj promast, Diaph act CS, Diaph inh CS, G6PDH CS)
O=C(CSCc1cnn(-c2ccccc2)c1-n1cccc1)N1CCN(Cc2ccccc2)CC1	Lmaj promast 97
COC(=O)c1cc(S(=O)(=O)NCC2CCN(CCc3cccs3)CC2)c[nH]1	none (no result: Redox H2O2 prof, Lmaj promast, Diaph act CS, Diaph inh CS, G6PDH CS)
CC(C)(C)N1C(=O)c2ccc(C(=O)NCc3ccco3)cc2C1=O	none
CN(C)C(CNC(=O)c1ccc2nccnc2c1)c1ccco1 (centres undefined)	none (no result: Redox H2O2 prof, Lmaj promast, Diaph act CS, Diaph inh CS, G6PDH CS)
Cc1ccc(C(=O)N2[C@@H]3CN(C)C(=O)[C@@]2(Cc2ccccc2)[C@H]2C(=O)N(C)C(=O)[C@@H]32)cc1	none (no result: Redox H2O2 prof, Lmaj promast, Diaph act CS, Diaph inh CS, G6PDH CS)
COc1ccc2cc(CN(Cc3ccco3)Cc3nnnn3C3CCCCC3)c(=O)[nH]c2c1	Lmaj promast 95.8
CCn1nnnc1SCC(=O)Nc1nc(-c2cccs2)cs1	Lmaj promast 55
Cc1ccccc1C(=O)NNC(=O)/C=C/c1ccccc1	none
COc1cccc(/C=N/NC(=O)CSc2ccccc2C)c1OC	none
O=C1CCCN1c1ccc(S(=O)(=O)Oc2ccc(Cl)cc2)cc1[N+](=O)[O-]	none
C=C(C)COc1ccc2c(C)c(CC(=O)OC)c(=O)oc2c1C	Lmaj promast 58.2
CN(C)CCCN(CCCN(C)C)C(=S)Nc1ccc(S(=O)(=O)N2CCOCC2)cc1	none (no result: Redox H2O2 prof, Lmaj promast, Diaph act CS, Diaph inh CS, G6PDH CS)
CCOc1cccc(-c2nn(-c3ccccc3)cc2/C=C(/C#N)C(=O)NCCCn2ccnc2)c1	Lmaj promast 100
CCCCCCCCSc1nnc(CSc2nc3nc(C)cc(C)n3n2)o1	Lmaj promast 67
CN1CCN(CCC(=O)N2c3ccccc3Sc3ccc(C(F)(F)F)cc32)CC1	Lmaj promast 55
COc1ccc(C(=O)N2CCc3ccccc3C2)cc1S(=O)(=O)N1CCCC1	none (no result: Redox H2O2 prof, Lmaj promast, Diaph act CS, Diaph inh CS, G6PDH CS)
O=C(NC(=S)NCCCN1CCOCC1)c1ccc([N+](=O)[O-])cc1	Lmaj promast 53
Cc1ccc(C(=O)NC(NCc2ccco2)C(Cl)(Cl)Cl)cc1 (centres undefined)	Lmaj promast 59.6
O=C(O)CCn1cc(/C=C/C(=O)c2ccc(Cl)cc2)c(-c2ccc(Br)cc2)n1	none
CC(=O)O[C@]1(C(C)=O)CC[C@H]2[C@@H]3C=C(Cl)C4=CC(=O)CC[C@]4(C)[C@H]3CC[C@@]21C	Lmaj promast 68
COc1ccccc1NC(=O)CC(NC1CCCCC1)C(=O)O (centres undefined)	none
Cc1ccc(S(=O)(=O)/N=C2\C(=O)c3ccccc3C([O-])=C2n2cc[n+](CCC(C)C)c2)cc1	Lmaj promast 88, G6PDH CS 53
c1coc(-c2nc3nc4ccccc4nc3n2-c2ccc3c(c2)OCCO3)c1	Lmaj promast 84
CC1CCN(CCCn2c(=S)[nH]c3ccccc3c2=O)CC1	Lmaj promast 99.8
CCCC1=[N+](CC(=O)c2ccccc2)CCn2c(C)ccc21	Lmaj promast 90
CN1CCN(CC(=O)Nc2nc(-c3ccccc3)cs2)CC1	none
c1ccc(-c2ccccc2OCCOCCN2CCc3ccccc3C2)cc1	Lmaj promast 77
CCOc1ccccc1N(C(=O)c1snc(C(N)=O)c1N)C(C(=O)NC1CCCC1)c1cccs1 (centres undefined)	none (no result: Redox H2O2 prof, Lmaj promast, Diaph act CS, Diaph inh CS, G6PDH CS)
CN(C)c1nc(N/N=C/c2ccccc2O)nc(Nc2ccc(F)cc2)n1	Lmaj promast 84
CN(C)CCCNC(=O)N1c2ccccc2Sc2ccccc21	none (no result: Redox H2O2 prof, Lmaj promast, Diaph act CS, Diaph inh CS, G6PDH CS)
COc1ccc2nc3cc(Cl)ccc3c(C#N)c2c1	none (no result: Redox H2O2 prof, Lmaj promast, Diaph act CS, Diaph inh CS, G6PDH CS)
CCSc1ccc(-c2nn(-c3ccccc3)cc2/C=C(/C#N)C(=O)NCCCOC)cc1	none
O=C(CSc1nnc2ccccn12)NNC(=O)c1ccccc1F	none (no result: Redox H2O2 prof, Lmaj promast, Diaph act CS, Diaph inh CS, G6PDH CS)
O=C(Nc1cccc(Cl)c1)C1C2CCC3C(CCC21)C3(Cl)Cl (centres undefined)	none
CCN(CC)CCN1CCn2c3c(c4cc(C)ccc42)CCCC31 (centres undefined)	Lmaj promast 100.1
CCOC(=O)c1cnc(Nc2nc3ccccc3o2)nc1CSc1ncccn1	none (no result: Diaph act CS, Diaph inh CS, G6PDH CS)
O=C(c1ccc2nc(N3CCCCC3)sc2c1)N1CCN(Cc2ccc3c(c2)OCO3)CC1	Lmaj promast 68.3

Bioassay records (PubChem BioAssay)
